Measured values as given in ChEMBL document CHEMBL1914425, “Amine-alkyl derivatives of hydantoin: new tool to combat resistant bacteria” (2011).
≈ marks a conversion by molar mass, not a printed value. Calls of active or inactive are those of the source. No cut-off for these calls is given here.

Key:
Klebsiella aerogenes [1] = assay: Inhibition of AcrAB-TolC efflux pump in Enterobacter aerogenes CM-64 assessed as effect on nalidixic acid MIC at 62.5 uM relative to control
Klebsiella aerogenes [2] = assay: Inhibition of AcrAB-TolC efflux pump in Enterobacter aerogenes ATCC 13048 assessed as effect on nalidixic acid MIC at 62.5 uM relative to control
Klebsiella aerogenes [3] = assay: Antibacterial activity against AcrAB-TolC-over producing Enterobacter aerogenes CM-64 after 18 hrs by two fold serial dilution method; assay type: functional; conditions: CM-64, 18 h
Klebsiella aerogenes [4] = assay: Antibacterial activity against Enterobacter aerogenes ATCC 13048 after 18 hrs by two fold serial dilution method; assay type: functional; conditions: ATCC 13048, 18 h
Klebsiella aerogenes [5] = assay: Inhibition of AcrAB-TolC efflux pump in Enterobacter aerogenes CM-64 assessed as fold decrease in nalidixic acid MIC at 333 uM relative to control
Summary of the method: (§1)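 Nalidixic acid MIC (two-fold serial dilutions, about 10^6 cells/mL Mueller-Hinton broth, 18 h, 37 C) determined with a fixed sub-inhibitory level of compound present during incubation. Activity gain A = nalidixic acid MIC without compound divided by MIC with compound. PAbN at 0.050 mM served as reference inhibitor.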

Klebsiella aerogenes [6] = assay: Inhibition of AcrAB-TolC efflux pump in Enterobacter aerogenes ATCC 13048 assessed as fold decrease in nalidixic acid MIC at 62.5 uM relative to control; summary of the method: as §1
Klebsiella aerogenes [7] = assay: Inhibition of AcrAB-TolC efflux pump in Enterobacter aerogenes CM-64 assessed as fold decrease in nalidixic acid MIC at 62.5 uM relative to control; summary of the method: as §1
Klebsiella aerogenes [8] = assay: Inhibition of AcrAB-TolC efflux pump in Enterobacter aerogenes ATCC 13048 assessed as effect on nalidixic acid MIC at 100 uM relative to control; summary of the method: as §1
Klebsiella aerogenes [9] = assay: Inhibition of AcrAB-TolC efflux pump in Enterobacter aerogenes CM-64 assessed as fold decrease in nalidixic acid MIC at 100 uM relative to control; summary of the method: as §1

Structure (SMILES) | inhibition (Klebsiella aerogenes [1]) | inhibition (Klebsiella aerogenes [2]) | MIC (Klebsiella aerogenes [3]) | MIC (Klebsiella aerogenes [4]) | fold change (FC) (Klebsiella aerogenes [5]) | fold change (FC) (Klebsiella aerogenes [6]) | fold change (FC) (Klebsiella aerogenes [7]) | inhibition (Klebsiella aerogenes [8]) | fold change (FC) (Klebsiella aerogenes [9])
CCOC(=O)N1CCN(CCCCN2C(=O)N(CC(=O)OC)C(=O)C2(c2ccccc2)c2ccccc2)CC1 | inactive | inactive | 1250 µM (≈ 671 µg/mL) | 1250 µM (≈ 671 µg/mL) |  |  |  |  | 
COC(=O)CN1C(=O)N(CC(O)CN2CCN(c3ccccc3)CC2)C(c2ccccc2)(c2ccccc2)C1=O (configuration not stated) |  |  | 5000 µM (≈ 2710 µg/mL) | 5000 µM (≈ 2710 µg/mL) | 4 |  |  |  | 
COc1ccccc1N1CCN(CC(O)CN2C(=O)N(CC(=O)O)C(=O)C2(c2ccccc2)c2ccccc2)CC1 (configuration not stated) |  |  | 250 µM (≈ 140 µg/mL) | 125 µM (≈ 69.8 µg/mL) |  | 2 | 4 |  | 
COC(=O)CN1C(=O)N(CCCCN2CCN(c3ccccc3)CC2)C(c2ccccc2)(c2ccccc2)C1=O |  |  | > 500 µM | > 500 µM |  |  |  | inactive | 4
CCOC(=O)N1CCN(CCCCN2C(=O)N(CC(=O)O)C(=O)C2(c2ccccc2)c2ccccc2)CC1 | inactive | inactive | 1250 µM (≈ 653 µg/mL) | 1250 µM (≈ 653 µg/mL) |  |  |  |  | 
O=C(O)CN1C(=O)N(CCCN2CCCN3CCCN=C32)C(c2ccccc2)(c2ccccc2)C1=O | inactive | inactive | 1250 µM (≈ 612 µg/mL) | 1250 µM (≈ 612 µg/mL) |  |  |  |  | 
COC(=O)CN1C(=O)N(CCCCCCCCN2CCNCC2)C(c2ccccc2)(c2ccccc2)C1=O | inactive | inactive | 1250 µM (≈ 651 µg/mL) | 1250 µM (≈ 651 µg/mL) |  |  |  |  | 
COC(=O)CN1C(=O)N(CCCN2CCN(c3ccccc3)CC2)C(c2ccccc2)(c2ccccc2)C1=O |  |  | > 500 µM | > 500 µM |  |  |  | inactive | 
CC(=O)OC(CN1CCN(c2ccccc2)CC1)CN1C(=O)N(C)C(=O)C1(c1ccccc1)c1ccccc1 (configuration not stated) |  |  | > 500 µM | > 500 µM |  |  |  | inactive | 
CCOC(=O)N1CCN(CCCCCCN2C(=O)N(CC(=O)OC)C(=O)C2(c2ccccc2)c2ccccc2)CC1 | inactive | inactive | 1250 µM (≈ 706 µg/mL) | 1250 µM (≈ 706 µg/mL) |  |  |  |  | 
O=C(O)CN1C(=O)N(CCCCN2CCCN3CCCN=C23)C(c2ccccc2)(c2ccccc2)C1=O | inactive | inactive | 1250 µM (≈ 630 µg/mL) | 1250 µM (≈ 630 µg/mL) |  |  |  |  | 
NCCCCN1C(=O)N(CC(=O)O)C(=O)C1(c1ccccc1)c1ccccc1 | inactive | inactive | 1250 µM (≈ 477 µg/mL) | 1250 µM (≈ 477 µg/mL) |  |  |  |  | 
COc1ccccc1N1CCN(CCCN2C(=O)N(C)C(=O)C2(c2ccccc2)c2ccccc2)CC1 |  |  | > 500 µM | > 500 µM |  |  |  | inactive | 
O=C(O)CN1C(=O)N(CCCCCN2CCCN3CCCN=C23)C(c2ccccc2)(c2ccccc2)C1=O | inactive | inactive | 1250 µM (≈ 647 µg/mL) | 1250 µM (≈ 647 µg/mL) |  |  |  |  | 
CN1C(=O)N(CC(O)CN2CCN(c3ccccc3)CC2)C(c2ccccc2)(c2ccccc2)C1=O (configuration not stated) |  |  | > 500 µM | > 500 µM |  |  |  | inactive | 
COc1ccccc1N1CCN(CCCCN2C(=O)N(CC(=O)O)C(=O)C2(c2ccccc2)c2ccccc2)CC1 |  |  | 250 µM (≈ 139 µg/mL) | 62.5 µM (≈ 34.8 µg/mL) |  | 2 | 4 |  | 
CN1C(=O)N(CCCCCN2CCN(c3ccccc3)CC2)C(c2ccccc2)(c2ccccc2)C1=O |  |  | > 500 µM | > 500 µM |  |  |  | inactive | 4
O=C(O)CN1C(=O)N(CCCCCCN2CCCN3CCCN=C23)C(c2ccccc2)(c2ccccc2)C1=O | inactive | inactive | 1250 µM (≈ 665 µg/mL) | 1250 µM (≈ 665 µg/mL) |  |  |  |  | 
COC(=O)CN1C(=O)N(CC(CN2CCN(c3ccccc3)CC2)OC(C)=O)C(c2ccccc2)(c2ccccc2)C1=O (configuration not stated) |  |  | 250 µM (≈ 146 µg/mL) | 250 µM (≈ 146 µg/mL) |  |  |  |  | 
COC(=O)CN1C(=O)N(CC(O)CNC(C)C)C(c2ccccc2)(c2ccccc2)C1=O (configuration not stated) | inactive | inactive | 125 µM (≈ 54.9 µg/mL) | 125 µM (≈ 54.9 µg/mL) |  |  |  |  | 
CCOC(=O)N1CCN(CCCCCCCCN2C(=O)N(CC(=O)OC)C(=O)C2(c2ccccc2)c2ccccc2)CC1 | inactive | inactive | 1250 µM (≈ 741 µg/mL) | 1250 µM (≈ 741 µg/mL) |  |  |  |  | 
NCCCN1C(=O)N(CC(=O)O)C(=O)C1(c1ccccc1)c1ccccc1 | inactive | inactive | 1250 µM (≈ 459 µg/mL) | 1250 µM (≈ 459 µg/mL) |  |  |  |  | 
O=C1NC(=O)C(c2ccccc2)(c2ccccc2)N1CCCCN1CCN(c2ccccc2)CC1 |  |  | > 500 µM | > 500 µM |  |  |  | inactive | 
CCOC(=O)N1CCN(CCCCCN2C(=O)N(CC(=O)OC)C(=O)C2(c2ccccc2)c2ccccc2)CC1 | inactive | inactive | 1250 µM (≈ 688 µg/mL) | 1250 µM (≈ 688 µg/mL) |  |  |  |  | 
NCCCCCCN1C(=O)N(CC(=O)O)C(=O)C1(c1ccccc1)c1ccccc1 | inactive | inactive | 1250 µM (≈ 512 µg/mL) | 1250 µM (≈ 512 µg/mL) |  |  |  |  | 
